Measurements reported in ChEMBL document CHEMBL1132197, “Stereospecific synthesis, structure-activity relationship, and oral bioavailability of tetrahydropyrimidin-2-one HIV protease inhibitors” (J Med Chem, 1999).

Tests used:
[1] = The maximum plasma concentration (Cmax) is the observed peak plasma concentration after an oral dose on rat; type: ADME, organism-based; set-up: route oral
Summary of the method: (§1)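 Rats dosed orally in groups at 10 mg/kg, in a formulation of propylene glycol, poly(ethylene glycol) 400 and water. Cmax is the observed peak plasma concentration after the oral dose.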

MT2 = assay: Antiviral activity by measuring its effect on the accumulation of viral RNA transcripts on infection of MT-2 cells with HIV-1 RF.; type: functional; details: Homo sapiens
Summary of the method: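 Viral RNA transcript accumulation read 3 days after HIV-1 RF infection of MT-2 cells. IC90 is the concentration cutting viral RNA by 90% versus an untreated infected culture. TC50 came from MTT dye reduction in uninfected MT-2 cultures grown 3 days with compound.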

[2] = molecular target: Human immunodeficiency virus type 1 protease (Human immunodeficiency virus 1, UniProt Q72874); assay: Inhibition constant of HIV protease inhibitors
Summary of the method: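 HIV protease (HIVPR) inhibition constant was determined by monitoring cleavage of a fluorescent peptide substrate, with products separated and quantified by HPLC.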

[3] = The maximum plasma concentration (Cmax) is the observed peak plasma concentration after an oral dose on dog.; type: ADME, organism-based, Canis lupus familiaris; set-up: route oral
[4] = The maximum plasma concentration (Cmax) is the observed peak plasma concentration after an oral dose on rat.; type: ADME, organism-based; set-up: route oral; summary of the method: as §1

SMILES	Cmax [1]	IC90 (MT2)	Ki [2]	Cmax [3]	Cmax [4]
O=C1N(Cc2cccc(-c3cc[nH]n3)c2)[C@H](CCc2ccccc2)[C@@H](O)[C@@H](Cc2ccccc2)N1Cc1cccc(-c2cc[nH]n2)c1	160 nM	22 nM	0.1 nM		
O=C1N(Cc2cccc(CO)c2)[C@H](CCc2ccccc2)[C@@H](O)[C@@H](Cc2ccccc2)N1Cc1cccc(CO)c1	240 nM	109 nM			
CC(=O)c1cccc(CN2C(=O)N(Cc3cccc(C(C)=O)c3)[C@H](Cc3ccccc3)[C@H](O)[C@H]2CCc2ccccc2)c1	180 nM	49 nM	0.91 nM		
O=C1N(Cc2ccc3[nH]ncc3c2)[C@H](CCc2ccccc2)[C@@H](O)[C@@H](Cc2ccccc2)N1Cc1ccc2[nH]ncc2c1			0.02 nM	250 nM	
Nc1cccc(CN2C(=O)N(Cc3cccc(N)c3)[C@H](Cc3ccccc3)[C@H](O)[C@H]2CCc2ccccc2)c1	1000 nM	365 nM			
O=C1N(Cc2cccc(O)c2)[C@H]([C@@H](F)Cc2ccccc2)[C@@H](O)[C@@H](Cc2ccccc2)N1Cc1cccc(O)c1		2100 nM	12 nM		250 nM
